High-throughput results as filed in PubChem.
Mdm2-MdmX inh: inhibitors of human Mdm2/MdmX interaction; inhibition, % at 8 µM; AID 485346; 3% of 330,000 active; SaOS-2 split-luciferase Mdm2/MdmX complementation, luminescence; O15151+Q00987;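 active = inhibition of at least 50% at 8 µM in the primary screen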
XBP1 UPR activ: adaptive UPR (XBP1) activation | CHO-XBP1 luciferase reporter, IRE1-XBP1 UPR activation, luminescence; percent of tunicamycin response, DMSO as zero | activation, % at 20 µM | 0.33% of 330,000 active | AID 463104;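 active = versus positive control, 20 µM dose yields 30% or more activation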;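 also: 100% = tunicamycin at 10 µg/mL and 0% = DMSO only wells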
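Material: CHO cell line with stable XBP1 luciferase reporter; buffer or medium: F12 medium containing 10% fetal bovine serum; compound: single point, 20 µM final compound, 1% DMSO; incubation: 6 h treatment, 37 °C; measured by: glow luminescence from Steady-Glo reagent; evaluation: activation, % of tunicamycin; control set: tunicamycin high, DMSO low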
Dynein transport: blocks dynein driven cargo transport along microtubules | 3617.4 mouse cells, GR-EGFP nuclear translocation imaging; test concentration mostly 20 µM; stimulated with dexamethasone, 1 µM; stronger effect = lower value | z-score, hits read low | 0.47% of 220,000 active | AID 1381;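 active = plate z-score of nuclear minus cytoplasmic receptor signal below a set negative limit, without overly bright fluorescence or cell loss, cut at about -3.5 in these data, passing the limit was not always enough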;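 also: z-score of nuclear minus cytoplasmic ring GR-EGFP intensity difference per well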
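Buffer or medium – tet-free medium with charcoal-stripped serum · Signal – automated 10x imaging of fixed Hoechst-stained cells · Also added – dexamethasone agonist, 1.0 µM final, for 30 min · Incubation – induction 48 h, compound 1 h, agonist 30 min · Read-out – GR-EGFP nuclear translocation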
Beta2AR agonist: activates human beta-2 adrenergic receptor causing internalization. Am2.2-beta2AR cells, FAP receptor internalization, flow cytometry. response, % (no concentration beside the values). 0.43% of 340,000 active. AID 504454;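 active = response above a set limit, near 3 SD of response in nonfluorescent compounds, cut at about 42% in these data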
Target sequence (P07550 whole entry, looked up): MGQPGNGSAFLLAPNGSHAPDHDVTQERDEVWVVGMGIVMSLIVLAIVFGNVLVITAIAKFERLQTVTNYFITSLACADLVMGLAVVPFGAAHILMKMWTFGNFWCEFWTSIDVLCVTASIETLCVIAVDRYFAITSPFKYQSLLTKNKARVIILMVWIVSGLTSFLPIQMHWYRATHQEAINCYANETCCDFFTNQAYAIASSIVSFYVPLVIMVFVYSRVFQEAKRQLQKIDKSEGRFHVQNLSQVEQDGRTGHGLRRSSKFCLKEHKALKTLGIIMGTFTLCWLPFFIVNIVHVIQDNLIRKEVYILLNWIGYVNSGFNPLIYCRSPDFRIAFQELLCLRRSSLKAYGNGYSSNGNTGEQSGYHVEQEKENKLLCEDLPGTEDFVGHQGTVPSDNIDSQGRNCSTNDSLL
UPR CHOP act: activators of apoptotic arm of unfolded protein response (CHOP). activation, % at 10 µM. CHO-CHOP luciferase reporter, UPR activation, luminescence; percent of tunicamycin response over DMSO baseline. 0.34% of 330,000 active. AID 449763;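 active = at 10 µM dose, activation of 40% or more, normalized to positive control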;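 also: 100% = tunicamycin at 10 µg/mL and 0% = DMSO alone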
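System: CHO CHOP reporter cells. Amount: 500 cells per well. Buffer or medium: F12 medium, 10% FBS. Compound dosing: one dose, 10 µM in 0.5% DMSO. Incubation: 6 h compound exposure at 37 °C after overnight seeding. Technique: Steady-Glo luciferase luminescence. Benchmarks: tunicamycin and DMSO controls.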
Mdm2 ligase inh: blocks human Mdm2 ubiquitin ligase activity | Q00987 | cell-based MDM2 ubiquitination luciferase reporter, 2 h; 0 = plate control, 100 = twice control, blank-subtracted | signal enhancement, % at 5 µM | 0.11% of 210,000 active | AID 1230;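 active = signal enhancement of 30% or more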;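 also: luminescence tracks abundance of the self-degrading MDM2-luciferase fusion protein; higher signal means inhibition of MDM2 E3 ligase activity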
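Test system: mammalian cells stably expressing self-ubiquitinating, self-degrading MDM2 E3–luciferase fusion; Amount: 2000 cells in each well; Medium: DMEM; Schedule: 4 h settle plus 2 h compound, 37 °C; Technique: SteadyLite luciferase luminescence after 15 min room-temperature reagent incubation; Benchmarks: plate control and blank wells.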
Mdm2-MdmX conf: human Mdm2/MdmX binding inhibition, confirmed; AID 489028; 55% of 10,000 active; luminescent assay; inhibition, % at 8 µM; shares compounds with Mdm2-MdmX inh; in the data active = inhibition above about 40%
Full FLuc ctr: full-length luciferase inhibition in Mdm2/MdmX counter-screen; shares compounds with Mdm2-MdmX inh; SaOS-2 full-length luciferase counterscreen, luminescence; inhibition, % at 8 µM; 77% of 6,200 active; AID 504607;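 active = mean inhibition at 8 µM reaching about 37%, which flags the compound as non-specific, limit read from the data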;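 also: p53-null SaOS-2 cells with luciferase driven by a doxycycline-inducible promoter; compound on cells about two nights before reading with doxycycline added after day one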
Numbers without * were called inactive; i = inactive; x = not tested or not shown. Rows were chosen to be rich in hits. Some 3.7% of all compounds tested hit in one or more screens of this group.

SMILES	Mdm2-MdmX inh	XBP1 UPR activ	Dynein transport	Beta2AR agonist	UPR CHOP act	Mdm2 ligase inh	Mdm2-MdmX conf	Full FLuc ctr
CCC(C)NC(=O)c1c(N)n(/N=C/c2ccccn2)c2nc3ccccc3nc12 (centres undefined)	46.9	4.8	0.918	17.2	4.6	5.1	x	x
CC[C@@]1(C(=O)OC)N[C@H](CN(C)S(=O)(=O)c2ccc(-c3ccccc3)cc2)[C@@H]2C(=O)N(Cc3ccccc3)C(=O)[C@@H]21	90.5*	-2.0	x	7.9	0.2	x	87.4*	45.5*
COc1cc(/C=C(/C#N)c2nc(-c3cc4ccccc4oc3=O)cs2)cc([N+](=O)[O-])c1O	x	x	-0.389	x	x	-3.5	x	x
CCCn1c(C(C)Nc2nc(-c3ccc(OC)cc3)cs2)nc2ccccc21 (centres undefined)	3.1	-3.0	x	-5.7	0.6	x	x	x
COc1ccc(S(=O)(=O)N2CCCCC2)cc1NC(=O)c1cncc(Br)c1	-13.1	-0.9	x	-7.7	0.0	x	x	x
COC(=O)N1C(=O)[C@@](c2ccccc2)(C2CCCCC2)N1C(=O)OC	66.0*	-2.9	x	7.2	1.6	x	44.6*	49.5*
O=C(CCl)N1CCN(C(=O)C2COc3ccccc3O2)CC1 (centres undefined)	66.6*	-8.0	x	4.1	31.0	x	29.6	x
Cn1c(SCC(=O)Nc2ccc(F)cc2)nc2c([nH]c3ccccc32)c1=O	91.4*	25.8	0.23	-0.2	9.7	-7.2	46.1*	90.5*
CC(=O)OCC1O[C@@H](O[C@@H]2C[C@H]3C(C)(C)[C@H](OC(C)=O)CC[C@]3(C)[C@H]3CC[C@]45C[C@]4(CC[C@H]5[C@@H](C)C[C@@H](O)[C@H](O)C(C)(C)O)[C@@]32C)[C@H](O)[C@@H](O)[C@@H]1O (some centres undefined)	93.2*	29.3	-0.576	x	5.4	x	13.1	x
COc1ccc(C2CC(c3ccccc3OC(C)=O)=NN2C(=O)/C=C/c2ccccc2)cc1OC (centres undefined)	41.4	2.4	0.497	38.9	0.1	-2.1	x	x
c1ccc([C@H]2CNCCN2CCc2cccc3ccccc23)cc1	57.1*	-2.2	x	25.2	0.7	x	21.8	x
CC1=NN(c2ccc(C)cc2)C(=O)/C1=C/c1ccc(-c2cc([N+](=O)[O-])ccc2O)o1	66.5*	0.1	x	34.0	2.0	x	31.4	x
CN(C)c1nc(N/N=C\c2ccc(Cl)c([N+](=O)[O-])c2)nc(Nc2ccc(F)cc2)n1	72.4*	17.7	-0.734	10.3	9.7	x	14.1	x
S=c1ncc2[nH]c(=S)[nH]c2[nH]1	x	x	x	9.5	x	x	x	x
COc1cc(OC)c(OC)cc1/C=C1\CCC/C(=C\c2cc(OC)c(OC)cc2OC)C1=O	66.9*	6.7	x	28.8	2.1	x	42.9*	81.9*
CC[n+]1c(C=C2C=C(C)OC(C)=C2)sc2ccccc21	75.4*	-4.2	-2.31	i	-0.9	-28.2	70.0*	55.6*
O=C(CCc1ccccc1)NNC(=O)Nc1ccc(F)c(Cl)c1	-6.3	-7.7	x	-3.4	3.9	x	x	x
O=C(NCc1ccccc1)C1=C[C@H](c2csc3ccccc23)C[C@H](OCc2ccc(CO)cc2)O1	54.0*	-3.2	0.802	16.2	0.3	22.7	36.9	59.1*
CN(C)S(=O)(=O)N1CCC(Oc2cccc(C(=O)NC3CCOC3)c2)CC1 (centres undefined)	9.9	-4.0	x	-10.4	0.7	x	x	x
O=C(O)CCCCCNC(=O)c1ccc(Br)cc1	5.7	-1.6	-0.326	0.6	1.9	-13.6	x	x
COc1ccc(/C=C2/SC(=S)N(CCCC(=O)N3CCN(C)CC3)C2=O)cc1	54.7*	0.6	x	9.6	0.4	x	34.1	31.7
O=C(NC1CCCCC1)C1CCC(CNS(=O)(=O)c2cccc3nsnc23)CC1 (centres undefined)	24.6	-0.4	4.38	3.4	-0.1	3.3	x	x
COCCn1nnnc1C(C(C)C)N(Cc1cccnc1)Cc1ccccc1Cl (centres undefined)	64.7*	-3.7	-0.588	-6.7	-1.5	-17.9	4.4	x
O=C(C=Cc1ccccn1)c1ccccc1	x	x	x	21.2	x	x	x	x
Cc1ccc(S(=O)(=O)N2CCC(C(=O)NNC(=O)c3ccccc3O)CC2)cc1	11.4	-2.3	x	13.4	1.8	x	x	x
